The values below come from PubChem BioAssay.

SMILES strings stand for the structures. Calls of active or inactive are those of the source.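 Rule for the calls, unless noted: active = inhibition above 20% together with a positive visual image hit; inconclusive = visual image hit but inhibition not above 20%; inactive = no visual image hit.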

A short description of assay [1]: inhibitors of TNFa-induced NFkB p65 translocation, primary screen, imaging, HUVEC, MLSMR starter and 10KST1 sets (AID 438).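 For inhibition: signal is the nuclear over cytoplasmic p65 intensity ratio per well.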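 Note: compound added about 3h40 before a 20 min TNFalpha stimulation.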 As to conditions: HUVEC TNFa-induced p65 nuclear translocation; cell count: measured here: nuclei count (cytotoxicity indicator), at 2.08 µM; inhibition: at 2 µM, stronger effect = higher value, 0% TNFa-plus-vehicle, 100% no-TNFa wells.
Assay [2] is described as follows: endothelial E-selectin expression blockers – imaging, HUVEC, immunofluorescence, MLSMR starter and 10KST1 sets, primary screen (AID 487;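 active = visually confirmed hit in the image check and inhibition above 20%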;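 for inhibition: signal is fraction of cell area covered by stained E-selectin grains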;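 for nuclei count: 100% = median nuclei count of all wells on the same plate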). As to conditions: HUVEC TNFalpha-induced E-selectin immunofluorescence imaging, at 2 µM; inhibition: stronger effect = higher value; nuclei count: measured here: cell number, toxicity.
Assay [3] can be described thus: Primary imaging screen for DUSP6 inhibitors that restore phospho-Erk in transfected HeLa cells, chemical complementation (AID 609;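 active = compounds giving at least 50% inhibition in the cell-based MKP-3 phosphatase rescue imaging test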;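 for inhibition: phospho-Erk level distribution per well compared with pooled transfected vehicle control wells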). The conditions noted are these: HeLa MKP-3 transfected, phospho-Erk imaging KS statistic, at 10 µM, cells stimulated with TPA for 15 min.
Assay [4] has as its target Dual specificity protein phosphatase 6 (Homo sapiens) (UniProt Q16828). The description is as above. As to conditions: HeLa MKP-3 transfected, phospho-Erk imaging KS statistic; at 10 µM; stronger effect = higher value; cells stimulated with TPA for 15 min.
The target of assay [5] is Voltage-gated potassium channel subunit beta-2 (Rattus norvegicus) (UniProt P62483). Description: inhibitors of rat Kvbeta2 reductase activity – biochemical, NADPH fluorescence, primary screen (AID 622;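 active = fluorescence slope higher than the sample average by over 3 SD, cut at about -0.22 in these data, passing the limit was not always enough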;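 note: slope of raw intensity against log time taken from 70 to 1610 s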). The conditions noted are these: recombinant KvBeta, 4-cyanobenzaldehyde reduction, at 10 µM, stronger effect = higher value.
Sequence of Voltage-gated potassium channel subunit beta-2 (Rattus norvegicus) (P62483 whole entry, looked up): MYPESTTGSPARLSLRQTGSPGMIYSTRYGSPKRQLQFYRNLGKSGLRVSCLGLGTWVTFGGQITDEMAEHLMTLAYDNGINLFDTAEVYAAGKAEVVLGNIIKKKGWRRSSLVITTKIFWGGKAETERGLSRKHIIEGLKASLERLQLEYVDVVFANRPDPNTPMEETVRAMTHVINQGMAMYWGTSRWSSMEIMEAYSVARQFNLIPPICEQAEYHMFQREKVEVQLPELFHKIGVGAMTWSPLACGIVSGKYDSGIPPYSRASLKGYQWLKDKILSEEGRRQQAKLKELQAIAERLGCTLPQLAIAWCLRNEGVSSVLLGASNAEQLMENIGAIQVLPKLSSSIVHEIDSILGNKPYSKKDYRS
Assay [6] has the same target. Description: enhancers of rat Kvbeta2 NADPH turnover – biochemical, NADPH fluorescence, primary screen (AID 623;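 active = NADPH fluorescence slope more negative than the mean of all samples by about 3 SD, 99.7% confidence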;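 note: fluorescence intensity change per second fitted from 20 to 320 s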). The conditions noted are these: Recombinant KvBeta, NADPH fluorescence decrease slope, 10 min; at 10 µM; stronger effect = lower value.
Assay [7] concerns the target Muscarinic acetylcholine receptor M4 (Homo sapiens) (UniProt P08173). Description: M4-linked GIRK flux change, two-sided – cell-based, HEK293 M4/GIRK, thallium flux, BTC-AM, M4 allosteric agonist project, primary screen (AID 625;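 active = fluorescence slope after compound addition differing from the mean of all tested samples at 99.7% confidence, mostly higher but some lower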;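 note: thallium influx through GIRK channels coupled to M4 in HEK293 cells with BTC-AM dye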). As to conditions: at 10 µM, actives lie on both sides. The gist of the method:
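System: HEK293 cells with M4 receptor and GIRK channels | Incubation: Cells overnight at 37 °C, BTC-AM loading 1 h, reads 2 min total | Technique: Kinetic BTC-AM fluorescence sampled at 1 Hz, 10 s pre-addition baseline | Measure: Post-addition slope, 15–24 s, of baseline-normalized fluorescence | Control set: Carbachol positive, DMSO negative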

Assay [8] is described as follows: inhibitors of larval lipid processing in zebrafish, primary screen, whole organism, PED6 fluorescence, gall bladder and intestine (AID 686;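 active = a full or partial loss of lipid-probe fluorescence in the fish gall bladder, intestine or both, judged by eye; inactive = no fluorescence loss, or compound toxic to the fish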;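 note: larvae 5 to 7 days old with five fish per well; signal comes from phospholipase A2 cleavage of quenched PED6 carried via bile; overnight exposure to compound and PED6 before scoring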). The conditions noted are these: Zebrafish larvae PED6 lipid processing, fluorescence scoring; screened at 20 µM (by protocol). The gist of the method: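 Test system – live zebrafish larvae aged 5-7 days, whole organism · Buffer or medium – E3 fish medium · Reagent – quenched phospholipase substrate PED6, 100 nM final, ingested by larvae · Doses – 20 µM single dose · Incubation – overnight compound and PED6 incubation · Technique – visual fluorescence microscopy scoring of gall bladder, gut · Read-out basis – visual per-well fluorescence inhibition score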

Assay [9] can be described thus: loss of swimming-algae plug formation – whole organism, Chlamydomonas reinhardtii, WT vs cilia-less mutant, absorbance, 96-well, primary screen (AID 463189;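 active = inhibition at or above 50% relative to wild type and mutant plate controls; inactive = inhibition below 50%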;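 note: 0% = wild type cc124 cells in DMSO and 100% = ciliumless bld1 mutant cells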). The conditions noted are these: Chlamydomonas reinhardtii gravitaxis, OD600 absorbance, 2 days; at 10 µM; stronger effect = higher value.
[10] abbreviates: measured here: cell density z-score.
[11] abbreviates: measured here: nuclear c-Myc green intensity z-score.
The mark [12] stands for this setting: measured here: nuclear pErk red intensity z-score, stronger effect = higher value.

Sequence of Muscarinic acetylcholine receptor M4 (Homo sapiens) (P08173 whole entry, looked up): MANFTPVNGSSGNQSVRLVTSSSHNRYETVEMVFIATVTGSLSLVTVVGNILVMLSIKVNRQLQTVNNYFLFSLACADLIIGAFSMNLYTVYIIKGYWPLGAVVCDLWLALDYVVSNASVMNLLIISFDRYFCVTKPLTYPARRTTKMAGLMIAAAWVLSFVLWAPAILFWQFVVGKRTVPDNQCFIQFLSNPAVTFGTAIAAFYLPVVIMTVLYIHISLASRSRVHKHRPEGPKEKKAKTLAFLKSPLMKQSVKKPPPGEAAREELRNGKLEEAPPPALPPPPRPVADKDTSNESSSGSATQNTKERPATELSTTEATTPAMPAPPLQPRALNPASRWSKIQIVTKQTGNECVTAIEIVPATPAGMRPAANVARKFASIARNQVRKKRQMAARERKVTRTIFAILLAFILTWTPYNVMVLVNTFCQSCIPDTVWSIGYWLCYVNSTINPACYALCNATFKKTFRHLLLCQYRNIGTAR
Sequence of Dual specificity protein phosphatase 6 (Homo sapiens) (Q16828 whole entry, looked up): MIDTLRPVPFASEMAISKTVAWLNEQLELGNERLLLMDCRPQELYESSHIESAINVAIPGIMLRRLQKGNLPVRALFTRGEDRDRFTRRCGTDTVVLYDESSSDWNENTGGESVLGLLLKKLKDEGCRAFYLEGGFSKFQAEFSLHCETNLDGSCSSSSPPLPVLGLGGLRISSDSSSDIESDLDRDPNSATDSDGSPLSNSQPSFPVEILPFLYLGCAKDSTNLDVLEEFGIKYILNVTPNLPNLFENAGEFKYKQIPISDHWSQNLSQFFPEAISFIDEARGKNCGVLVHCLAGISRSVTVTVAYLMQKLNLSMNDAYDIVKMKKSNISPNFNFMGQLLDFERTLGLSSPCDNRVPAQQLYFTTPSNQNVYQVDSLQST

In the case of `Cc1cc(C)n(C2CCCCC2OC(=O)c2ccccc2)n1` (centres undefined), in [1], the cell count was found to be 526. The inhibition (commonly the relative decrease from the control value, in per cent) is -10% (inactive) in assay [1], -95% (inactive) in [2], 9.91% (inactive) in assay [4] and -9.73% (inactive) in assay [9]. The nuclei count in [2] came to 129%. Further, the z-score is -0.506 in [3] (setting [10]), 0.334 in assay [3] (setting [11]) and -1.55 in assay [3] (setting [12]). For the same molecule, the results for the fluorescence slope in assay [5] and in [7] were -0.381 (inactive) and 0.00464 (inactive), respectively. For the same molecule, in assay [6], the NADPH fluorescence slope was 2e-06 (inactive). Besides, the outcome in assay [8] was inactive.
Take `N#Cc1nc(-c2ccc(F)cc2)oc1N1CCCC1`: the cell count in assay [1] amounted to 706. Besides, the inhibition in assay [1] was -7.6% (inactive); in assay [2], 24.6% (inactive); in assay [4] it was 9.07% (inactive); in assay [9], -3.17% (inactive). The nuclei count in assay [2] worked out at 148%. Also, the z-score in [3] (setting [10]) is 1.01; in assay [3] (setting [11]), 1.06; in assay [3] (setting [12]) it was 0.859. Besides, the results for the fluorescence slope in [5] and in assay [7] were -0.348 (inactive) and 0.0076 (inactive), respectively. Besides, the NADPH fluorescence slope in assay [6] is -9.4e-06 (inactive). Moreover, the outcome in assay [8] was inactive.
Take `Cc1ccc(S(=O)(=O)c2cc3c(=O)n4cccc(C)c4nc3n(CC3CCCO3)c2=N)cc1` (centres undefined): the cell count in assay [1] was determined as 573. Also, the inhibition was -12.2% (inactive) in assay [1], 34.6% (inactive) in assay [2], -8.27% (inactive) in [4] and -6.46% (inactive) in [9]. This molecule displayed a nuclei count in [2] of 107%. For the same molecule, the z-score in [3] (setting [10]) was 0.122; in assay [3] (setting [11]), 0.519; in assay [3] (setting [12]), -1.24. In addition, the fluorescence slope is -0.456 (inactive) in [5] and 0.00435 (inactive) in [7]. Besides, the NADPH fluorescence slope in assay [6] was -3.3e-05 (inactive). Besides, the outcome in assay [8] was inactive.
In the case of `N#Cc1c(N)n(CCOC(=O)c2ccc(Cl)cc2)c2nc3ccccc3nc12`, the cell count in assay [1] is 617. Also, the inhibition was 22.7% (active) in assay [1], -33.2% (inactive) in [2], -2.47% (inactive) in [4] and -2.92% (inactive) in assay [9]. The nuclei count in [2] was 95%. Further, the z-score is -0.315 in assay [3] (setting [10]), -0.666 in assay [3] (setting [11]) and -0.586 in assay [3] (setting [12]). Further, the fluorescence slope was -0.278 (inactive) in assay [5] and 0.00595 (inactive) in assay [7]. In addition, in [6], the NADPH fluorescence slope was -7.1e-06 (inactive). Besides, in assay [8], the outcome was inactive.
Regarding `CCC(=O)Nc1cccc(-c2nnc(SCC(=O)NCc3ccco3)n2C)c1`, in assay [1], the cell count was determined as 615. Further, the inhibition was -0.2% (inactive) in [1], 47.2% (inactive) in assay [2], 18.4% (inactive) in [4] and -16.4% (inactive) in [9]. The molecule further gave a nuclei count in [2] of 92.3%. For the same molecule, the results for the z-score in assay [3] (setting [10]), in assay [3] (setting [11]) and in assay [3] (setting [12]) were 1.47, -0.507 and -1.13, respectively. For the same molecule, the fluorescence slope in assay [5] is -0.51 (inactive); in assay [7] it was 0.00589 (inactive). In addition, the NADPH fluorescence slope in assay [6] is -4e-05 (inactive). For the same molecule, in assay [8], the outcome was inactive.
Consider `COc1ccc(CN(C)CCc2ccccn2)c(OC)c1OC`, for which the cell count in assay [1] is 494. The inhibition in assay [1] was -4.5% (inactive); in [2], -90.8% (inactive); in [4] it was -3.95% (inactive); in [9], 18.3% (inactive). The molecule further registered a nuclei count in assay [2] of 151%. In addition, the z-score in assay [3] (setting [10]) was -1.25; in assay [3] (setting [11]), -0.772; in assay [3] (setting [12]) it was 0.512. For the same molecule, the fluorescence slope in assay [5] is -0.419 (inactive); in [7], 0.00521 (inactive). The NADPH fluorescence slope in [6] was -3.4e-05 (inactive). In addition, the result in assay [8] was inactive.
With `C/C(NC(=O)c1cccs1)=C1\C(=O)C[C@@H]2[C@H]1C2(C)C`, the cell count in assay [1] came out at 562. Besides, the inhibition was -1.6% (inactive) in assay [1], -127% (inactive) in [2], 11.9% (inactive) in [4] and -3.09% (inactive) in assay [9]. Further, the nuclei count in assay [2] stood at 150%. Further, the z-score was 0.211 in assay [3] (setting [10]), -0.0395 in [3] (setting [11]) and -0.0984 in assay [3] (setting [12]). Moreover, the fluorescence slope in assay [5] was -0.392 (inactive); in assay [7], 0.00498 (inactive). In addition, the NADPH fluorescence slope in assay [6] is -6e-05 (inactive). Further, the molecule was classed as inactive in assay [8].
Take `O=C(NCc1ccco1)c1ccc(=O)[nH]n1`: the cell count in assay [1] was determined as 578. Moreover, the inhibition is 3.8% (inactive) in assay [1], -71.8% (inactive) in assay [2], 28.1% (inactive) in assay [4] and 29.4% (inactive) in assay [9]. The nuclei count in assay [2] was 91.1%. The z-score in assay [3] (setting [10]) is 0.426; in assay [3] (setting [11]), -0.894; in assay [3] (setting [12]) it was -1.39. For the same molecule, the fluorescence slope was -0.539 (inactive) in [5] and 0.00665 (inactive) in [7]. For the same molecule, the NADPH fluorescence slope in assay [6] was -4.2e-05 (inactive). Also, the molecule was classed as inactive in assay [8].
Turning to `Cn1c(OCc2cccnc2)nc2c1c(=O)n(Cc1ccc(Br)cc1)c(=O)n2C`, in assay [1], the cell count amounted to 723. Also, the inhibition is -15.3% (inactive) in [1], -75% (inactive) in assay [2], -5.95% (inactive) in [4] and 32.6% (inactive) in [9]. In assay [2], the nuclei count turned out to be 172%. For the same molecule, the z-score in [3] (setting [10]) is -1.07; in assay [3] (setting [11]) it was -0.35; in [3] (setting [12]), 0.344. For the same molecule, the results for the fluorescence slope in assay [5] and in assay [7] were -0.475 (inactive) and 0.00549 (inactive), respectively. Also, the NADPH fluorescence slope in assay [6] is -4e-05 (inactive). Also, in [8], the call was inactive.
On to `Cn1c(=O)c2c(nc(Br)n2CCSc2nc3ccccc3o2)n(C)c1=O`, for which, in assay [1], the cell count came to 608. Further, the inhibition was -8.8% (inactive) in assay [1], 32.7% (inactive) in assay [2], 17.4% (inactive) in [4] and 45.2% (inactive) in assay [9]. Also, the nuclei count in [2] was 175%. For the same molecule, the z-score in [3] (setting [10]) is -0.0761; in [3] (setting [11]), 0.135; in assay [3] (setting [12]) it was -1.22. Besides, the fluorescence slope in [5] is -0.346 (inactive); in assay [7], 0.00576 (inactive). In addition, the NADPH fluorescence slope in [6] is -7e-06 (inactive). The call in assay [8] was inactive.
With `CCCCCOC(=O)Cc1c(C)nc(-c2ccccc2)[nH]c1=O`, the cell count in assay [1] was determined as 373. Moreover, the inhibition in assay [1] was -0.5% (inactive); in [2], -157% (inactive); in [4], 30.7% (inactive); in assay [9], 32% (inactive). In assay [2], this molecule gave a nuclei count of 157%. Further, the results for the z-score in assay [3] (setting [10]), in assay [3] (setting [11]) and in assay [3] (setting [12]) were 1.82, -0.595 and -0.463, respectively. Besides, the fluorescence slope in assay [5] is -0.474 (inactive); in assay [7] it was 0.00469 (inactive). In addition, the NADPH fluorescence slope in [6] is -7.9e-05 (inactive). In addition, the molecule was classed as inactive in assay [8].
For the molecule `Cc1cc(C)n(S(=O)(=O)/C=C/c2ccccc2)n1`, in assay [1], the cell count stood at 395. The inhibition in [1] is -10.4% (inactive); in assay [2] it was -329% (inactive); in assay [4], -10.6% (inactive); in [9] it was 25.5% (inactive). In [2], the nuclei count was 150%. The values for the z-score in [3] (setting [10]), in assay [3] (setting [11]) and in [3] (setting [12]) were 8.45e-06, -0.53 and 0.596, respectively. In addition, the results for the fluorescence slope in assay [5] and in assay [7] were -0.475 (inactive) and 0.00397 (inactive), respectively. In addition, the NADPH fluorescence slope in [6] is -0.000103 (inactive). Moreover, the outcome in assay [8] was inactive.
On to `CCN(CC)CCN1C(=O)C(O)=C(C(C)=O)C1c1ccc(OC)c(OC)c1` (centres undefined), for which the cell count in assay [1] was 466. Besides, the inhibition in assay [1] is 0.4% (inactive); in assay [2], -202% (inactive); in assay [4], -5.62% (inactive); in assay [9] it was 2.41% (inactive). The nuclei count in assay [2] was 182%. In addition, the z-score was 0.172 in assay [3] (setting [10]), -0.258 in assay [3] (setting [11]) and 1.22 in assay [3] (setting [12]). Besides, the fluorescence slope in assay [5] was -0.445 (inactive); in [7], 0.00464 (inactive). Also, in assay [6], the NADPH fluorescence slope was -4.1e-05 (inactive). Further, the outcome in assay [8] was inactive.
